pEC50: −log10 of the molar value. Activity calls are given as the source filed them. No cut-off for these calls is given here.
Assays:
Mus musculus = experiment: Reduction in amyloid beta 42 levels in mouse brain at 30 mg/kg, po measured at 6 hrs post dose by ELISA; type: functional
Outline: (§1)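 Single oral dose of 30 mg/kg; brain (mouse, rat) and rat CSF Aβ42 and Aβ37 measured 6 h post-dose, expressed relative to vehicle; total and free brain drug levels and brain:plasma ratio taken at the same time.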

[1] = Ratio of drug level in brain to plasma in mouse at 30 mg/kg, po measured at 6 hrs post dose; type: ADME, organism-based; conditions: read-out: BPR; outline: as §1
[2] = Unbound intrinsic clearance in rat hepatocytes; type: ADME, cell-based, Hepatocyte
Brain = experiment: Unbound drug level in mouse brain at 30 mg/kg, po measured at 6 hrs post dose; type: ADME, organism-based; conditions: in vivo; outline: as §1
[3] = Total drug level in mouse brain at 30 mg/kg, po measured at 6 hrs post dose; type: ADME, organism-based; conditions: read-out: Drug uptake; outline: as §1
[4] = Modulation of gamma-secretase in human H4 cells expressing human APP751 assessed as inhibition of amyloid beta 42 production incubated overnight by sandwich ELISA; type: cell-based; conditions: Homo sapiens
Outline: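 Aβ42 EC50 in H4 cells overexpressing WT human APP751; each value is the average of n > 2 assays, each run in duplicate.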

SMILES	Kp at 6 h [1]	CL free [2] [mL/min/kg]	Drug uptake(free) (Brain) [nM]	concentration at 6 h [3] [µM]	pEC50 [4]	inhibition in vivo at 30 mg/kg (Mus musculus) [%]	Activity (Mus musculus)
COc1nc(C2=NOC[C@H](c3cc4ccccc4s3)N2)ccc1-n1cnc(C)c1	2.8	430	76	30.2	8.10	34	–
COc1nc(C2=NOC[C@H](COc3ccc(F)cc3C)N2)ccc1-n1cnc(Cl)c1	–	4105	–	–	7.14	–	–

Continued, in another order:

Kp at 6 h [1]	CL free [2] [mL/min/kg]	Drug uptake(free) (Brain) [nM]	concentration at 6 h [3] [µM]	pEC50 [4]	SMILES	inhibition in vivo at 30 mg/kg (Mus musculus) [%]	Activity (Mus musculus)
–	–	–	–	6.96	COc1cc(C2=NOC[C@H](COc3ccc(Cl)cc3C(F)(F)F)N2)ccc1-n1cnc(C)c1	–	inactive
–	–	–	–	< 5.52	COc1nc(C2=NOC[C@H]3[C@@H](Oc4ccc(F)cc4C)CCCN23)ccc1-n1cnc(C)c1	–	–
–	–	–	–	6.64	COc1cc(C2=NOC[C@H](COc3ccc(F)cc3C)N2)ccc1-n1cnc(C)c1	–	inactive

Source: ChEMBL document CHEMBL4007439, “Design, Synthesis, and Evaluation of a Novel Series of Oxadiazine Gamma Secretase Modulators for Familial Alzheimer's Disease” (J Med Chem, 2017)
